Data: ChEMBL document CHEMBL1151456, “Anaerobic NADH-fumarate reductase system is predominant in the respiratory chain of Echinococcus multilocularis, providing a novel target for the chemotherapy of alveolar echinococcosis” (Antimicrob Agents Chemother, 2008)
Calls of active or inactive are those of the source. No cut-off for these calls is given here.

Legend:
[1] = test system: Echinococcus multilocularis; assay: Antiparasitic activity against Echinococcus multilocularis protoscolex at 5 uM after 5 days by trypan blue staining; format: functional, organism-based
Summary of the method: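 Protoscoleces of the Nemuro strain, freed of host material, kept in long-term maintenance medium in six-well plates at about 500 protoscoleces/ml, with half the medium replaced twice weekly. Compound added to the medium at 5 or 50 μM; the vehicle control was 0.5% (vol/vol) DMSO. Run in triplicate. Viability was scored microscopically on >170 protoscoleces per well by motility and trypan blue exclusion.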

[2] = Inhibition of NADH fumarate reductase in Echinococcus multilocularis protoscolece
Summary of the method: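 Enriched mitochondrial fraction from Nemuro-strain protoscoleces, 80 μg protein/ml, in 30 mM potassium phosphate pH 7.4 with 1 mM MgCl2 at 25°C. Made anaerobic over 3 min with glucose oxidase, catalase and 10 mM β-D-glucose. NADH (100 μM) oxidation followed at 340 nm after starting with 5 mM fumarate. IC50 determined.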

[3] = test system: Echinococcus multilocularis; assay: Antiparasitic activity against Echinococcus multilocularis protoscolex assessed as reduction of parasite viability at 50 uM by trypan blue staining; format: functional, organism-based
[4] = test system: Echinococcus multilocularis; assay: Antiparasitic activity against Echinococcus multilocularis protoscolex assessed dead parasite at 50 uM after 5 days by trypan blue staining; format: functional, organism-based
[5] = Inhibition of bovine heart mitochondrial NADH oxidase

Structure (SMILES)	Activity [1]	IC50 [2] [nM]	also measured
CC(=O)Oc1ccccc1C(=O)Nc1ncc([N+](=O)[O-])s1	inactive		
C=C(C)[C@H]1Cc2c(ccc3c2O[C@@H]2COc4cc(OC)c(OC)cc4[C@@H]2C3=O)O1	Active		
C=CC(=O)Nc1ccc2ncnc(NCCc3ccc(C(C)(C)C)cc3)c2c1		16	
COc1cccc2c(NCCc3ccc(C(C)(C)C)cc3)ncnc12		48	
CC(C)Oc1cccc2c(NCCc3ccc(C(C)(C)C)cc3)ncnc12		910	
CC(C)(C)c1ccc(CCNc2ncnc3ccc(N)cc23)cc1		2.1	
CC(C)(C)c1ccc(CCNc2ncnc3c(O)cccc23)cc1	inactive	71	Activity [3]: Active; Activity [4]: Active; IC50 [5]: 230 nM
CC(C)(C)c1ccc(CCNc2ncnc3cc(N)ccc23)cc1		62	
c1ccc2ncncc2c1 [QUINAZOLINE]		2.3	
CCOc1cccc2c(NCCc3ccc(C(C)(C)C)cc3)ncnc12		4100	
